Rows were chosen to be rich in hits. Some 2.9% of all compounds tested hit in one or more screens of this group.
TAG inh – inhibitors of triacylglycerol accumulation, primary screen, cell-based, uHTS, fluorescence, H9c2 | H9c2 cells, Nile Red lipid (TAG) fluorescence; cells loaded with 200 µM oleic acid | inhibition, % at 12.5 µM | 230,000 compounds, 0.66% hits;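 active = pattern-corrected inhibition of lipid staining of at least 50% with the nuclear-stain viability signal not falling by more than 50%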;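 note: 0% = DMSO wells and 100% = triacsin C control wells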
GalR3 antagonist – GalR3 antagonists in HEK293 cells, primary screen, cell-based, fluorescence readout | Galanin receptor type 3 (Homo sapiens), O60755 | HEK293 GalR3-CNG cAMP membrane potential fluorescence; galR3 body fused to GalR1 C-terminus | inhibition, % at 3 µM | 360,000 compounds, 0.44% hits;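 active = inhibition above the screen-wide average plus 3 SD, cut at about 13% in these data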;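 note: forskolin and galanin both at EC90 stimulate the cells; cAMP rise reported by CNG channel membrane potential dye signal; 0% = forskolin plus galanin with DMSO and 100% = forskolin alone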
Target sequence (O60755 1-299 limits assumed): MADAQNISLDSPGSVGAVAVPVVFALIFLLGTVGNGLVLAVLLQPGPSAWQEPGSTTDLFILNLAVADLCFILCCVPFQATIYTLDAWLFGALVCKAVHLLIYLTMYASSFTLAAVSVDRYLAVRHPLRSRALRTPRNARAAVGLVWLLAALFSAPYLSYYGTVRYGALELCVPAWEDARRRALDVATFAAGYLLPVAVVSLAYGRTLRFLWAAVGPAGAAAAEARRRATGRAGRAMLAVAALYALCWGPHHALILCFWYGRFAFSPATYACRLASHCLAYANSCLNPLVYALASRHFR
Efflux pump mplx – inhibitors of Candida efflux pumps in yeast, primary screen, S. cerevisiae, Nile Red, multiplex | 330,000 compounds, 0.44% hits | S. cerevisiae Candida pump triplex | AID 485275, 2010 | inhibition, % at 10 µM;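 active = plate passing quality check with inhibition over a set limit, or well fluorescence over plate mean plus 4 SD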;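 note: Nile Red retained in pooled yeast measured as flow cytometry median fluorescence; 0% = buffer negative control and 100% = Enniatin B positive control; higher means more Nile Red kept so more efflux inhibition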
MC4R antag cAMP – MC4R antagonists of cAMP signaling, primary screen, cell-based, TR-FRET, antagonist arm of biased-ligand search. 360,000 compounds, 0.48% hits. inhibition, % at 6.5 µM. MC4R-expressing cells, MTII-stimulated cAMP, LANCE TR-FRET. AID 540295, 2011;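 active = inhibition above its plate's cutoff, the mean of tested wells on that plate plus 3 SD, cut at about 29% in these data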;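 note: 0% = Melanotan II alone and 100% = Melanotan II plus saturating MCL0020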
Target sequence (P32245 whole entry, looked up): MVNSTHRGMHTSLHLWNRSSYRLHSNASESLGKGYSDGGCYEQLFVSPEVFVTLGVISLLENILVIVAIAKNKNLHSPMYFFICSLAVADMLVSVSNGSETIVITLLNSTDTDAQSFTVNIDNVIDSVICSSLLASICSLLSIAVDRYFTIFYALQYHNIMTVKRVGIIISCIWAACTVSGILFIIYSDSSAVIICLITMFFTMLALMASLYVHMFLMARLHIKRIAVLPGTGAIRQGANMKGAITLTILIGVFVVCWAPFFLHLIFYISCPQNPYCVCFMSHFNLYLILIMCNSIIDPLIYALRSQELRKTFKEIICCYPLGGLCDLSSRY
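Material – human MC4R-expressing U2OS cells · Repeats – no replicates · Detection – TR-FRET with Eu-cAMP and labeled anti-cAMP, 671 nm · Times – compound 30 min, challenge 1 h, detection 1 h · Compound – single nominal compound dose of 6.5 µM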
Calb FLC – C. albicans growth inhibition with fluconazole, primary screen, CaCi-2 strain, Alamar Blue fluorescence; C. albicans CaCi-2 + fluconazole, 48 h; growth inhibition, % (no concentration beside the values); 300,000 compounds, 0.57% hits;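 active = growth inhibition above about 58% in most replicates, limit read from the data, passing the limit was not always enough; inconclusive = exactly half the replicates above a set limit; inactive = most replicates below a set limit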;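 note: all wells also contain fluconazole at 8 µg/ml as a sub-toxic cotreatment; 0% = median of DMSO wells and 100% = median of geldanamycin control wells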
MC4R ag barr – MC4R agonists recruiting beta-arrestin, primary screen, cell-based, luminescence, agonist arm of biased-ligand search. 360,000 compounds, 0.98% hits. AID 540308, 2011. activation, % at 8.9 µM. U2OS MC4R beta-arrestin complementation; percent of melanotan II response, DMSO zero;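 active = activation above a per-plate cutoff, the mean activation of sample wells on that plate plus 3 SD, cut at about 8% in these data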
MC4R barr ag – MC4R beta-arrestin agonists, retest, confirmation, cell-based, luminescence, U2OS; AID 602192, 2012; 2,400 compounds, 31% hits; activation, % at 8.9 µM; shares compounds with MC4R ag barr; U2OS MC4R beta-arrestin recruitment; scaled DMSO 0%, Melanotan II 100%;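 active = mean activation across replicates above the hit cutoff set in the earlier primary screen, cut at about 8% in these data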
MOR-DOR barr ag – agonists of MOR-DOR heterodimerization, counter-screen for MC4R biased agonist project, cell-based, luminescence; shares compounds with MC4R ag barr; U2OS PathHunter beta-arrestin, beta-gal luminescence; percent of deltorphin B response, DMSO zero; activation, % at 9.2 µM; 2,400 compounds, 5.8% hits; AID 602194, 2012;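 active = mean activation across replicates exceeds the hit threshold derived in the earlier primary screen, cut at about 18% in these data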;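 note: 100% = deltorphin B at 0.9 µM final and 0% = DMSO alone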
* = called active by the depositor; ? = inconclusive; . = no result shown.

SMILES	TAG inh	GalR3 antagonist	Efflux pump mplx	MC4R antag cAMP	Calb FLC	MC4R ag barr	MC4R barr ag	MOR-DOR barr ag
Clc1ccc(-n2ncc3c(NCc4ccco4)ncnc32)cc1	6	-8	0	5	?	1	.	.
CCCCCc1c2c(cc(O)c1C(=O)O)OC(=O)c1c(cc(OC)cc1C(=O)CCCC)O2	.	.	0	24	-4	11*	4	3
CCC(C)(C)NC(=O)C(c1cccs1)N(C(=O)c1ccn[nH]1)c1cccc(OC)c1 (stereo not given)	-5	0	0	8	26	-2	.	.
COc1ccc(/C=N/NC(=O)c2sccc2C)c2ccccc12	-1	0	0	-3	-7	19*	11*	8
O=C(Cc1ccc(NC(=O)C2CCCN(C(=O)c3ccccc3)C2)cc1)Nc1cccc(C(=O)N2CCCCC2)c1 (stereo not given)	.	1	.	.	.	.	.	.
CCCCCCn1c(C)nc2c(c1=O)c1nc3ccccc3nc1n2/N=C/c1ccco1	.	-6	0	-1	-3	25*	0	2
Cc1nc2scc(-c3ccccc3)c2c(=O)n1N	6	-3	0	0	-11	-3	.	.
COCc1[nH]nc2c1C(c1ccc(C)cc1)N(c1ccc(OC)cc1)C2=O (stereo not given)	.	-7	.	.	.	.	.	.
O=C(Cn1cc(S(=O)(=O)Cc2ccccc2)c2ccccc21)Nc1ccccc1	.	.	0	-6	-4	9.7*	-4	4
O=C(Nc1ccc(Cl)cn1)c1cc2c(s1)-c1ccccc1OC2	-12	-2	0	7	22	9.8*	8.3*	3
COc1ccc(-c2onc(C)c2-c2ccc(C(=O)OC(C)C)o2)c(O)c1	2	-4	0	14	-5	12*	7	9
Cc1cccc2c(N=Nc3ccccc3)c(O)[nH]c12	.	-6	0	-3	18	15*	1	2
O=C(N[C@@H](Cc1cccnc1)C(=O)N1CCC[C@H]1C(=O)NC1CCCC1)C1CCCC1	.	-8	.	.	.	.	.	.
Cc1nc2[nH]c(=S)[nH]c2c(=O)[nH]1	7	-6	.	5	.	-3	.	.
CCCCOC(=O)Cn1c(=O)n(CC(=O)OCCCC)c2ccccc21	-5	-3	0	3	-2	0	.	.
CCOC(=O)c1ccc(Nc2nc(-c3cccnc3)nc3ccccc23)cc1	33	-2	0	11	-29	57*	0	7
O=C(Nc1cccc2ccccc12)OC[C@@H]1CSCCS(=O)(=O)N1	.	-4	.	.	.	.	.	.
Cc1ccccc1S(=O)(=O)N(C)C[C@H]1OCc2cn(nn2)CCCC(=O)N([C@H](C)CO)C[C@@H]1C	.	-3	.	.	.	.	.	.
CC(NC(=O)COC(=O)c1cc2ccccc2cc1O)c1ccccc1 (stereo not given)	-9	-4	.	7	.	18*	12*	7
CC1(Cc2ccccc2C#N)C(=O)Nc2ccc(-c3ccccc3)cc21 (stereo not given)	2	3	.	3	.	1	.	.
CCCCNC(=O)C1(C)CCN1C(=O)c1cc2ccccc2s1 (stereo not given)	4	-5	.	4	.	-2	.	.
Cc1ccc(OCC(=O)Nc2ccc(NC(=O)c3ccco3)cc2)c(C)c1	.	-8	0	8	6	18*	1	6
COC(=O)c1c(NC(=S)Nc2ccc(F)cc2[N+](=O)[O-])sc2c1CCCCC2	.	3	0	-2	-18	-3	.	.
O=C(CCc1c[nH]c2ccccc12)NCC1COc2ccccc2O1 (stereo not given)	-2	1	0	14	-8	11*	-3	1
CC(/C=C/C=C/c1ccccc1)=N/NC(=O)CNc1ccc(C)cc1	.	-3	0	-18	3	14*	1	3
SMILES	TAG inh	GalR3 antagonist	Efflux pump mplx	MC4R antag cAMP	Calb FLC	MC4R ag barr	MC4R barr ag	MOR-DOR barr ag
COc1ccc(NC(=O)CSc2nc3cccnc3n2C)cc1	-11	-4	0	8	0	-2	.	.
COc1ccc(-c2cc(NC=O)c3ncc(-c4cccc(C(C)=O)c4)n3c2)cc1	-3	2	.	11	.	13*	13*	2
CCCOc1ccc(F)cc1-c1cc(C(=O)Nc2cc(OC)ccc2OC)[nH]n1	10	-4	.	5	.	16*	1	11
CCn1c(CCNC(=O)c2ccc(Cl)c(Cl)c2)nnc1SCCOc1ccc(OC)cc1	.	-8	0	12	-6	11*	4	6
CCCN(CCC)Cc1cc(=O)oc2ccc3ccccc3c12	.	-6	.	.	.	.	.	.
O=C(CCCN1C(=O)/C(=C\c2ccccc2)SC1=S)Nc1ccc(O)cc1C(=O)O	.	2	0	10	7	0	.	.
C=CCNC(=O)NC(=O)COC(=O)/C(C#N)=C/c1cc(C)n(CCC(C)C)c1C	.	-4	0	3	27	10*	7	10
Fc1ccc(C2CCNCC2COc2ccc3c(c2)OCO3)cc1 (stereo not given)	.	-12	0	1	10	1	.	.
Cc1ccc(S(=O)(=O)N(C)Cc2ccc(C(=O)N/N=C/c3ccc(OC(F)F)cc3)cc2)cc1	.	-1	0	-1	7	25*	3	12
O=C(NC(=S)Nc1ccc(N2CCOCC2)cc1)c1ccc(Cl)cc1	.	-11	0	2	-4	14*	2	2
Cc1ccc(C(=O)NC(=S)Nc2ccc(NC(=O)c3cccs3)cc2)cc1[N+](=O)[O-]	.	-3	-1	4	-2	29*	5	8
C/C(=N\Nc1ccc(C#N)cc1[N+](=O)[O-])c1ccc(O)cc1	-9	-4	0	4	-6	10*	6	8
CC(C)(C)NC(=O)C(c1cc2ccccc2o1)n1c(=O)c(-c2ccccc2)nc2ccccc21 (stereo not given)	.	-6	.	.	.	.	.	.
CN(CCc1ccccc1)C(=O)c1ccc(NC(=O)Cc2ccc(NC(=O)C3CCN(C(=O)CCc4ccccc4)CC3)cc2)cc1	6	1	.	12	.	-2	.	.

Screens from PubChem BioAssay.
